Data from ChEMBL document CHEMBL3763145, “Niizalactams A-C, Multicyclic Macrolactams Isolated from Combined Culture of Streptomyces with Mycolic Acid-Containing Bacterium” (J Nat Prod, 2015).
Activity calls are given as the source filed them.

Tests used:
P388 = test: Cytotoxicity against mouse P388 cells assessed as reduction in cell viability at 0.78 to 100 uM after 4 days by MTT assay; format: functional, cell-based
Outline: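 P388 cells kept in RPMI 1640 with 10% FBS and penicillin/streptomycin, 37 °C, 5% CO2. Compounds added from DMSO or methanol solutions to 1 × 10^5 cells/mL suspension at final 100 to 0.78 μM (twofold series); 4 days exposure. MTT (1 mg/mL) added 4 h, pellet dissolved in DMSO, absorbance read at 570 nm.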

Candida albicans = test: Antimicrobial activity against Candida albicans at 1.25 to 10 ug/disc after 1 to 2 days by disc diffusion method; format: functional, organism-based
Outline: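 Candida albicans precultured in LB broth; 1 mL broth seeded directly into 20 mL agar of 4.0% glucose, 1.0% peptone, pH 5.7. 6 mm paper disks at 10, 5, 2.5, 1.25 μg/disk; plates held at 37 °C for 1 to 2 days and scored for inhibition rings.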

Saccharomyces cerevisiae = test: Antimicrobial activity against Saccharomyces cerevisiae at 1.25 to 10 ug/disc after 1 to 2 days by disc diffusion method; format: functional, organism-based
Outline: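 Saccharomyces cerevisiae precultured in LB broth; 1 mL added to 20 mL agar (5.0% glucose, 0.5% peptone, 0.2% yeast extract, 0.4% K2HPO4, 0.2% KH2PO4, 0.02% MgSO4·7H2O, pH 5.6). Disks (6 mm) at 10, 5, 2.5, 1.25 μg/disk; 37 °C, 1 to 2 days; inhibition rings checked.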

Bacillus subtilis = test: Antimicrobial activity against Bacillus subtilis at 1.25 to 10 ug/disc after 1 to 2 days by disc diffusion method; format: functional, organism-based
Outline: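 Bacillus subtilis precultured in LB broth; 1 mL broth added directly to 20 mL LB agar. Paper disks (6 mm) loaded at 10, 5, 2.5 and 1.25 μg/disk placed on plates; incubation at 37 °C for 1 to 2 days; read-out was presence of inhibition rings around disks.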

Measured: Activity

CC1=C\[C@H]2[C@@H]3[C@@H](O)[C@H](O)[C@H](O)C(=O)[C@@H]3C=C[C@@H]2/C(C)=C/C=C/C=C/[C@@H](C)CNC(=O)CC(=O)\C=C\1
inactive: P388 | Candida albicans | Saccharomyces cerevisiae | Bacillus subtilis

CC1=C\C=C\[C@H]2[C@H](O)[C@@H](C)CN2C(=O)CC(=O)/C=C/C(C)=C/C=C/[C@@H](O)[C@H](O)[C@H](O)C(=O)/C=C\C=C\1
inactive: P388 | Candida albicans | Saccharomyces cerevisiae | Bacillus subtilis

CC1=C\C=C\[C@H]2[C@H](O)[C@@H](C)CN2C(=O)CC(=O)/C=C/C(C)=C/C=C/C[C@H](O)[C@H](O)C(=O)/C=C\C=C\1
inactive: P388 | Candida albicans | Saccharomyces cerevisiae | Bacillus subtilis
